Measurements from paper PMC4931877 (The Journal of Pharmacology and Experimental Therapeutics, 2016).

Assays:
[1] = SAD study CSF pharmacokinetics; format: in vivo, human
In short: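 In panel 9, 15 healthy subjects received a single 900-mg dose or placebo (2:1) in the fasted state. CSF was drawn by lumbar cannulation at −1, 0, 2, 4, 6, 8, 12, 15, 18 and 24 h postdose, using polypropylene ware and a pump without a filter. Samples were stored at −80°C, and drug was measured by validated LC-MS/MS.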

[2] = MAD study safety and tolerability; format: in vivo, human
In short: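 Multiple-dose healthy young and elderly subjects were assessed by vital signs, physical examination, 12-lead ECG and clinical laboratory tests. AEs were spontaneously reported or elicited, and their onset, duration, intensity, seriousness, relatedness and action taken were recorded. AEs were coded by MedDRA 12.1 system organ class and preferred term. Columbia suicidality ratings were also collected.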

CSF Aβ peptides = test: MAD study pharmacodynamic effects on CSF Aβ peptides; format: in vivo, human
brain Aβ42 = system: brain Aβ42; parameters: species or system human; details: single 900-mg dose
[3] = system: plasma Aβ40, Aβ42, and total Aβ; test: MAD study pharmacodynamic effects on plasma Aβ; format: in vivo, human
In short: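 Healthy volunteers were dosed once daily at 50, 100 or 200 mg for up to 28 days. EDTA plasma was stored at −80°C. Aβ40 and Aβ42 were measured by Luminex duplex immunoassay (LLOQ 30 and 3 pg/ml) and total Aβ by MSD (LLOQ 50 pg/ml), in duplicate. Values are % change from baseline, analysed by repeated-measures ANCOVA.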

UGT1A1 = molecular target: T1, UGT1A1 (Homo sapiens, UniProt P22309); test: UGT1A1 inhibition; format: biochemical
T1 sequence (P22309 26-533): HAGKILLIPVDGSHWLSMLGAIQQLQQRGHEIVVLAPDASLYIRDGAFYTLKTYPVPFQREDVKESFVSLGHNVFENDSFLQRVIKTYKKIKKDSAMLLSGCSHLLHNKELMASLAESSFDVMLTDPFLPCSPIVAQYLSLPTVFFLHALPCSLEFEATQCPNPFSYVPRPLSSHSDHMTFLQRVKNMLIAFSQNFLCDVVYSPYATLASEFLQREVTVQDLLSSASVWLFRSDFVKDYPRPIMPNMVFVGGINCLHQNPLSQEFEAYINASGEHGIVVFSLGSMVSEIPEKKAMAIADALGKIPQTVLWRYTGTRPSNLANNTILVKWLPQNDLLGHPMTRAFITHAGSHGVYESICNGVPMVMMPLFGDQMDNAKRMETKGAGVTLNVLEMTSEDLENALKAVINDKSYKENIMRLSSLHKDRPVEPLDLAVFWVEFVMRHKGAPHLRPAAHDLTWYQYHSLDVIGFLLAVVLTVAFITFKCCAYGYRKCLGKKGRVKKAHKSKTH

CYP3A4 = CYP3A4 (Homo sapiens, UniProt P08684); test: Preclinical CYP3A4 time-dependent inhibition, induction and metabolism; format: in vitro ADME
[4] = system: brain and CSF Aβ42 and Aβ40; details: dogs; ref Toyn et al., 2016; cited from earlier work

Chain of CYP3A4 (P08684 whole entry): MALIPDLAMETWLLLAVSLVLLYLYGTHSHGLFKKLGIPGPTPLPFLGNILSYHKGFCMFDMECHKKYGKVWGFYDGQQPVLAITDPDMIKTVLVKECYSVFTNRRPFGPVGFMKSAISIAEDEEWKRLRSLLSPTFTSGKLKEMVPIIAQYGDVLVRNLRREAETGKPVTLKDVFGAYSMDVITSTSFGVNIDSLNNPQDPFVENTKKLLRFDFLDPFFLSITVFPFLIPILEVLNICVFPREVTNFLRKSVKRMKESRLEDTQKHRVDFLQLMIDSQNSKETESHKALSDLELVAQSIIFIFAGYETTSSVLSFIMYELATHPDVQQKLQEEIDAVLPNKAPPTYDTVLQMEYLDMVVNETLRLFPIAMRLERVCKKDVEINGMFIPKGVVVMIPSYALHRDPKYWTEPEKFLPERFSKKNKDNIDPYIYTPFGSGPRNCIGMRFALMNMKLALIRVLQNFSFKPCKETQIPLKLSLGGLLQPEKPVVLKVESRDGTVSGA

CNc1nc(Nc2ccc(-n3cnc(C)n3)c(OC)c2)nc2c1CC[C@H]2c1ccc(F)cc1 [BMS-932481, (S)-7-(4-fluorophenyl)-N2-(3-methoxy-4-(3-methyl-1H-1,2,4-triazol-1-yl)phenyl)-N4-methyl-6,7-dihydro-5H-cyclopenta[d]pyrimidine-2,4-diamine]
Tmax Median (Minimum–Maximum) ([1]; SAD panel 9, 900 mg): 6 (4–18) h
AUC(0-t) ([1]; human, oral, 900 mg): 97 ng·h/mL
Cmax ([1]; human, oral, 900 mg): 6.5 ng/mL
Kp ([1]; human, oral, 900 mg): < 0.01
Tmax ([1]; human, oral, 900 mg): 6 h
ECG- or vital sign–related AEs ([2]; MAD): no ECG- or vital sign–related AEs
subjects with increases in total bilirubin ([2]; MAD 50 mg, three of six): 50%
subjects with low leukocyte counts ([2]; MAD 50 mg, three of six): 50%
subjects with increases in total bilirubin ([2]; MAD 100 mg, three of six): 50%
subjects with increases in bilirubin ([2]; MAD 200 mg, five of six): 83%
subjects with low estimated creatinine clearance ([2]; MAD 200 mg, three of six): 50%
subjects with low leukocyte counts ([2]; MAD 200 mg, three of six): 50%
AEs ([2]; MAD, 50 mg): 5 (83.3) n (%)
Deaths ([2]; MAD, 50 mg): 0 n (%)
Discontinuation due to AEs ([2]; MAD, 50 mg): 0 n (%)
Elevated ALT (marked laboratory abnormality) ([2]; MAD, 50 mg): 0 n (%)
Elevated bilirubin (marked laboratory abnormality) ([2]; MAD, 50 mg): 3 (50.0) n (%)
Elevates AST (marked laboratory abnormality) ([2]; MAD, 50 mg): 0 n (%)
Low hematocrit (marked laboratory abnormality) ([2]; MAD, 50 mg): 1 (16.7) n (%)
Low hemoglobin (marked laboratory abnormality) ([2]; MAD, 50 mg): 2 (33.3) n (%)
Low leukocytes (marked laboratory abnormality) ([2]; MAD, 50 mg): 3 (50.0) n (%)
Low lymphocytes (marked laboratory abnormality) ([2]; MAD, 50 mg): 1 (16.7) n (%)
Low neutrophils (marked laboratory abnormality) ([2]; MAD, 50 mg): 0 n (%)
SAEs ([2]; MAD, 50 mg): 0 n (%)
Treatment-related AEs ([2]; MAD, 50 mg): 3 (50.0) n (%)
AEs ([2]; MAD, 100 mg): 4 (66.7) n (%)
Deaths ([2]; MAD, 100 mg): 0 n (%)
Discontinuation due to AEs ([2]; MAD, 100 mg): 0 n (%)
Elevated ALT (marked laboratory abnormality) ([2]; MAD, 100 mg): 0 n (%)
Elevated bilirubin (marked laboratory abnormality) ([2]; MAD, 100 mg): 3 (50.0) n (%)
Elevates AST (marked laboratory abnormality) ([2]; MAD, 100 mg): 0 n (%)
Low hematocrit (marked laboratory abnormality) ([2]; MAD, 100 mg): 1 (16.7) n (%)
Low hemoglobin (marked laboratory abnormality) ([2]; MAD, 100 mg): 1 (16.7) n (%)
Low leukocytes (marked laboratory abnormality) ([2]; MAD, 100 mg): 1 (16.7) n (%)
Low lymphocytes (marked laboratory abnormality) ([2]; MAD, 100 mg): 0 n (%)
Low neutrophils (marked laboratory abnormality) ([2]; MAD, 100 mg): 1 (16.7) n (%)
SAEs ([2]; MAD, 100 mg): 0 n (%)
Treatment-related AEs ([2]; MAD, 100 mg): 1 (16.7) n (%)
AEs ([2]; MAD, 200 mg): 6 (100.0) n (%)
Deaths ([2]; MAD, 200 mg): 0 n (%)
Discontinuation due to AEs ([2]; MAD, 200 mg): 2 (33.3) n (%)
Elevated ALT (marked laboratory abnormality) ([2]; MAD, 200 mg): 4 (66.7) n (%)
Elevated bilirubin (marked laboratory abnormality) ([2]; MAD, 200 mg): 5 (83.3) n (%)
Elevates AST (marked laboratory abnormality) ([2]; MAD, 200 mg): 2 (33.3) n (%)
Low hematocrit (marked laboratory abnormality) ([2]; MAD, 200 mg): 0 n (%)
Low hemoglobin (marked laboratory abnormality) ([2]; MAD, 200 mg): 1 (16.7) n (%)
Low leukocytes (marked laboratory abnormality) ([2]; MAD, 200 mg): 3 (50.0) n (%)
Low lymphocytes (marked laboratory abnormality) ([2]; MAD, 200 mg): 0 n (%)
Low neutrophils (marked laboratory abnormality) ([2]; MAD, 200 mg): 2 (33.3) n (%)
SAEs ([2]; MAD, 200 mg): 2 (33.3) n (%)
Treatment-related AEs ([2]; MAD, 200 mg): 4 (66.7) n (%)
subjects with AEs ([2]; MAD, 15 subjects): 83.3%
AEs ([2]; MAD, all BMS-932481 doses): 15 (83.3) n (%)
Deaths ([2]; MAD, all BMS-932481 doses): 0 n (%)
Discontinuation due to AEs ([2]; MAD, all BMS-932481 doses): 2 (11.1) n (%)
Elevated ALT (marked laboratory abnormality) ([2]; MAD, all BMS-932481 doses): 4 (22.2) n (%)
Elevated bilirubin (marked laboratory abnormality) ([2]; MAD, all BMS-932481 doses): 11 (61.1) n (%)
Elevates AST (marked laboratory abnormality) ([2]; MAD, all BMS-932481 doses): 2 (11.1) n (%)
Low hematocrit (marked laboratory abnormality) ([2]; MAD, all BMS-932481 doses): 2 (11.1) n (%)
Low hemoglobin (marked laboratory abnormality) ([2]; MAD, all BMS-932481 doses): 4 (22.2) n (%)
Low leukocytes (marked laboratory abnormality) ([2]; MAD, all BMS-932481 doses): 7 (38.9) n (%)
Low lymphocytes (marked laboratory abnormality) ([2]; MAD, all BMS-932481 doses): 1 (5.6) n (%)
Low neutrophils (marked laboratory abnormality) ([2]; MAD, all BMS-932481 doses): 3 (16.7) n (%)
SAEs ([2]; MAD, all BMS-932481 doses): 2 (11.1) n (%)
Treatment-related AEs ([2]; MAD, all BMS-932481 doses): 8 (44.4) n (%)
subjects with treatment-related AEs ([2]; MAD, eight subjects): 44.4%
CSF Aβ42 lowering at exposures at which increases in liver enzymes were observed ([2]; after multiple dosing): greater than 70%
effect on CSF APL1β28 fragment (CSF Aβ peptides; MAD): No effects
effect on CSF Aβ14 fragment (CSF Aβ peptides; MAD): No effects
Mean decrease in CSF Aβ40, change from baseline (CSF Aβ peptides; MAD 50 mg, day 28): −36%
Mean decrease in CSF Aβ42, change from baseline (CSF Aβ peptides; MAD 50 mg, day 28): −38%
increase of CSF Aβ37, of baseline (CSF Aβ peptides; MAD 50 mg, day 28): 292%
Mean decrease in CSF Aβ40, change from baseline (CSF Aβ peptides; MAD 100 mg, day 28): −44%
Mean decrease in CSF Aβ42, change from baseline (CSF Aβ peptides; MAD 100 mg, day 28): −46%
increase of CSF Aβ37, of baseline (CSF Aβ peptides; MAD 100 mg, day 28): 518%
increase of CSF Aβ37, of baseline (CSF Aβ peptides; MAD 200 mg, 48, 72 or 96 hours after last dose): 484%–545
CSF Aβ40 and Aβ42 levels four days after the last day of dosing (CSF Aβ peptides; MAD 200 mg, 96 hours after last dose): still significantly reduced
increase of CSF Aβ38 (CSF Aβ peptides; MAD, 50 mg): 20%
increase of CSF Aβ38 (CSF Aβ peptides; MAD, 100 mg): 69%
increase of CSF Aβ38 (CSF Aβ peptides; MAD, 200 mg): 68%
CSF Aβ42/CSF Aβ40 ratio (CSF Aβ peptides; MAD, especially at the 200-mg dose): Trends in lowering
effect on CSF AB17 (CSF Aβ peptides; SAD and MAD (Supplemental Figs. 4C and 5F)): slight increases
effect on total Aβ in CSF (CSF Aβ peptides; at higher dose levels): modest decreases
projected reduction of CSF Aβ42 from baseline (brain Aβ42): ≥ 50%
decrease of plasma Aβ40 levels ([3]; MAD 50-mg dose, up to): 40%–50
plasma Aβ42 during the dosing period ([3]; MAD 100- and 200-mg cohorts): below the limit of quantitation
reduction of plasma Aβ42 levels ([3]; MAD 200-mg cohort, day 35 (11 days after the last dose)): 46%
change in plasma total Aβ ([3]; multiple dose cohorts): No changes
effect on plasma Aβ42 and Aβ40 ([3]; multiple-dose administrations): dose-dependently decreased
IC50 (UGT1A1): 1.34 µM
metabolizing enzyme (CYP3A4): primarily metabolized by CYP3A4
KI (inactivation) (CYP3A4; human): 82.5 µM
induction of CYP3A4 enzyme activity (CYP3A4; preclinical): weak inducer
Aβ42 and Aβ40 lowering in both the brain and CSF [4]: dose-dependent
